This is a sample that favours compounds with a hit; in the whole collection about 5.5% have one here.
STAT3 blocker – reduces IL-6 driven STAT3 reporter signal; U3A cells, IL-6 STAT3-luciferase reporter, luminescence; host cell line lacks STAT1; 190,000 compounds, 0.89% hits; inhibition, % at 5.5 µM;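 active = inhibition above the mean inhibition across all screened compounds plus 3 SD, cut at about 44% in these data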;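 also: 0% = DMSO only wells and 100% = 100 µM nifuroxazide control wells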
STAT3 activator – increases IL-6 driven STAT3 reporter signal; U3A cells, IL-6 STAT3-luciferase reporter, luminescence; 100% = signal with IL-6 EC80 alone; 190,000 compounds, 0.91% hits; activation (% of control), % at 5.6 µM; AID 871;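 active = activation above the screen-wide mean of compound activation plus 3 SD, cut at about 130% in these data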;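 also: 0% = background luminescence of wells with medium and substrate only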
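Detection: reporter luminescence signal / Assay system: STAT1-lacking human U3A cells, STAT3 luciferase reporter / Incubation: compound pre-incubation 1 h before IL-6, then 6 h stimulation at 37 °C / Control set: IL-6-only high control / Read-out: % activation relative to IL-6 control / Probe or stimulus: Interleukin-6, 33 ng/mL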
Cl transport mod – KCC2 (human) Cl- transport modulation | 190,000 compounds, 2.2% hits | AID 1456 | B-score of Tl+ flux slope (higher = more flux/activation; lower = inhibition) at 10 µM | Q9H2X9 | KCC2 cells, thallium flux FluoZin-2 fluorescence;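 active = thallium flux slope and its plate-corrected score both differing from the plate sample mean at a set confidence after two filtering rounds, in either direction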;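 also: slope of fluorescence scaled to starting intensity during 10 to 20 s after thallium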
Target sequence (Q9H2X9 whole entry, looked up): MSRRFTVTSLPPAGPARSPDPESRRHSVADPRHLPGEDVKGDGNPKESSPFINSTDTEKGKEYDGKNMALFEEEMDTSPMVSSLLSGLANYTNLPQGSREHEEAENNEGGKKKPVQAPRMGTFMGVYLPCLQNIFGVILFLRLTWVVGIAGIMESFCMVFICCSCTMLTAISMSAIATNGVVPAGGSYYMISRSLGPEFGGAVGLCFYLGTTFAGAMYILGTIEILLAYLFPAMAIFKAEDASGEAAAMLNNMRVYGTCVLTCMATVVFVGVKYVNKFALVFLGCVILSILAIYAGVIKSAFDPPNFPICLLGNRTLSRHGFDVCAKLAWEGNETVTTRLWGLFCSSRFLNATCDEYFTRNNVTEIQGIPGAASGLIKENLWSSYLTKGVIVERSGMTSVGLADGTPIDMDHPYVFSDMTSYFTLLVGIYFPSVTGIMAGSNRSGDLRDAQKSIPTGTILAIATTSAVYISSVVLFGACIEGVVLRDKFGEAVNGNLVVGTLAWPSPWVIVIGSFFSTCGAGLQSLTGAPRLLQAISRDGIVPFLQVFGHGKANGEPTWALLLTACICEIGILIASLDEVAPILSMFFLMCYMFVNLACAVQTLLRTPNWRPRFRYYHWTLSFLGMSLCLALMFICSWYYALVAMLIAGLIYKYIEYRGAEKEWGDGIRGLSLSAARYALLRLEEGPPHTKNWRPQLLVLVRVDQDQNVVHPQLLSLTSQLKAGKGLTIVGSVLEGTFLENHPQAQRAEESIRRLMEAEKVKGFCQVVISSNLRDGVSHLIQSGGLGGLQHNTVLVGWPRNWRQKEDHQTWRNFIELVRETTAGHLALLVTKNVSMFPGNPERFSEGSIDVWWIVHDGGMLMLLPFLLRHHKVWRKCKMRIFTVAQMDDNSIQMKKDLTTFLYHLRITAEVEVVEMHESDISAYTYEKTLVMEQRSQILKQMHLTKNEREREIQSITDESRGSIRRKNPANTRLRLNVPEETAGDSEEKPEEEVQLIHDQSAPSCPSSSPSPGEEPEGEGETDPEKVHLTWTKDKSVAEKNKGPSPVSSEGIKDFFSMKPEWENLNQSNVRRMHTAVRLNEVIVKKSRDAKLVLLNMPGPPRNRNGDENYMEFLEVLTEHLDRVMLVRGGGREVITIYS
STAT1 blocker – inhibitors of IFN-gamma induced STAT1 signaling | NIH 3T3 STAT1-luciferase reporter, luminescence | 200,000 compounds, 0.35% hits | inhibition, % at 5.5 µM | AID 920;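 active = inhibition above a set limit, the mean inhibition across all tested compounds plus 3 SD, cut at about 34% in these data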;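 also: 0% = IFN-gamma with DMSO and 100% = IFN-gamma with 300 µM nifuroxazide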
STAT1 activator – increases IFN-gamma driven STAT1 reporter signal; NIH 3T3 STAT1-luciferase reporter, luminescence; 100% = IFN-gamma alone, no compound; activation (% of control), % at 5.5 µM; 200,000 compounds, 2.6% hits; AID 932;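 active = activation above the screen-wide mean activation plus 3 SD, cut at about 130% in these data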;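 also: raw ratio to IFN-gamma control signal so 100% means no change and 0% no light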
HSV augment – increases HSV replication in cells | HSV replication augmentation in cells, fold increase | maximum fold increase | 220,000 compounds, 0.005% hits; in the data active = maximum fold increase above about 1.5; inconclusive = no clear call, values can overlap the other calls; tested in PC3 cells
* hit, by the source's call; i = inactive; ? = inconclusive; nt = not tested or not shown.

SMILES	STAT3 blocker	STAT3 activator	Cl transport mod	STAT1 blocker	STAT1 activator	HSV augment
Cc1nn(C2CCS(=O)(=O)C2)c(Cl)c1/C=C/C(=O)OCC(=O)Nc1ccccc1OC(F)F (stereo unspecified)	9	96	0.39	4	96	i
O=C(CSc1ccsc1[N+](=O)[O-])NCCc1ccccc1	-37	136*	0.08	0	100	i
COc1ccc2nc(NC(=O)CSc3nnnn3C)sc2c1	11	94	0.28	-47	142*	i
CC(C)CCNC(=O)CN(Cc1ccc2c(c1)OCO2)C(=O)Cn1nnc(-c2cccs2)n1	-5	105	nt	3	97	i
COc1ccc(CCNC(=O)CSc2nc3[nH]ncc3c(=O)[nH]2)cc1OC	18	93	0.48	-5	103	i
COc1cc(/C=C/c2cc(C(F)(F)F)[nH]c(=O)n2)cc(OC)c1OC	17	87	-2.1	46*	56	i
CC1CCN(c2ccccc2NC(=S)NC(=O)c2ccco2)CC1	6	103	15*	-4	104	i
CCOc1ccccc1C(=O)NN1C(=O)C2CCCCC2C1=O (stereo unspecified)	-18	120	-0.02	8	93	i
Cn1c(-c2ccccc2)c(/C=N/NC(=O)c2cccnc2)c2ccccc21	-34	131	-0.61	-36	131*	i
CCCOc1ccc(N2C(=O)CC(N3CCC(c4nc5ccccc5o4)CC3)C2=O)cc1 (stereo unspecified)	8	101	-0.18	-1	101	i
CC(C)Oc1ccc(NC(=O)Oc2ccccc2)cc1	-8	111	nt	-33	130*	i
COc1cccc(-c2nnn(CC(C)=O)n2)c1	-14	114	-0.065	-37	134*	i
COC(=O)c1ccnc(SCC(=O)c2ccccc2)c1	4	104	-0.33	-35	132*	i
O=C(O)C1Cc2ccccc2CN1C(=O)CCl (stereo unspecified)	-6	106	-0.002	-16	114	i
O=C(NNc1ccnc2cc(Cl)ccc12)C1CCCCC1	76*	39	-0.31	36*	66	i
Cc1nn(C(C)(C)C)c(OC(=O)c2cccs2)c1S(=O)(=O)c1ccccc1	-25	126	-1.4	-32	129*	i
CN(C)CCCN=c1cc(-c2ccccc2)oc2ccc(Cl)cc12	-1	104	0.18	-54	148*	i
COCC(=O)Nc1cc(C(=O)NCCc2ccccc2)ccc1Cl	8	96	0	-49	145*	i
O=C(c1ccc(F)cc1)c1ccc(N2CCCC2)cc1	4	102	-0.23	-41	138*	i
O=C(/C=C/c1ccco1)Nc1ccc2c(c1)OCCO2	41	69	0.54	-5	103	i
COc1ccc(C(=O)Nc2ccc([N+](=O)[O-])cn2)c(OC)c1	1	101	-0.54	-53	148*	i
O=C(CNC(=S)NC(=O)c1cccs1)c1ccccc1	17	86	11*	-13	112	i
COc1ccc(CCC(=O)Nc2ccc(C)c([N+](=O)[O-])c2)cc1	7	95	0.19	16	86	i
Cc1occc1C(=O)NNC(=O)c1cccc(F)c1	5	98	-0.83	-9	106	i
O=C(Nc1ccc(OCC(=O)N2CCOCC2)cc1)Nc1cccc(Cl)c1	-4	105	-1	0	98	i
SMILES	STAT3 blocker	STAT3 activator	Cl transport mod	STAT1 blocker	STAT1 activator	HSV augment
CC(/C=N/N1CCN(c2ccccc2)CC1)=C\c1ccco1	13	92	-1.3	-41	138*	nt
O=S(=O)(NCCc1ccncc1)c1ccc(S(=O)(=O)N2CCCCCC2)cc1	9	101	0.015	5	95	i
CSc1ccccc1NC(=O)c1ccccc1C	-3	102	0.2	-1	101	i
Cc1cc(C(=O)CN2C(=O)NC(C)(c3ccccc3)C2=O)c(C)n1CC1CCCO1 (stereo unspecified)	3	97	-0.73	6	94	i
C1COCCNCCOCCOCCOCCN1	-2	102	-0.74	-3	103	i
Cc1ccc(/C=C/C(=O)Nc2ncc(C)s2)o1	-6	105	0.69	-52	147*	i
CC(C)CN(C(=O)COC(=O)Cc1c[nH]c2ccccc12)C1CCS(=O)(=O)C1 (stereo unspecified)	-35	133*	nt	6	94	i
O=C(/C=C\Nc1cccc(F)c1)c1ccc2c(c1)OCO2	96*	21	1.6	51*	63	i
O=C(COC(=O)Cn1cnc2ccccc21)Nc1cc2c(cc1Cl)C(=O)c1ccccc1C2=O	-12	113	0.07	-37	136*	i
CCn1cc(C(=O)N2CCc3ccccc32)c(=O)c2cc(S(=O)(=O)N3CCCC3)ccc21	-26	133*	-0.7	2	99	i
Cc1cc2nc(-c3ccc(SCC(=O)N4CCc5ccccc54)nc3)[nH]c2cc1C	-36	138*	1.2	-44	139*	i
CCC(=O)Nc1cccc(C(=O)OCC(=O)c2ccccc2Cl)c1	-15	118	-0.74	-32	130*	i
COCCNC(=S)N/N=C(\C)c1ccc(Cl)c(Cl)c1Cl	6	99	3.2	1	96	i
Cc1ccc(Cl)cc1NC(=O)COC(=O)c1ccc(N2CCCC2)c([N+](=O)[O-])c1	-2	100	-2.3	5	95	i
O=[N+]([O-])c1ccc(O)c(/C=N/NC(=S)Nc2ccc(Cl)cc2Cl)c1	nt	nt	9.2*	nt	nt	i
COCc1cc(/C=N\NC(=O)Cc2ccc(OC)cc2)ccc1OC	15	91	0.23	4	96	i
O=C(Nc1ccc(N2CCCCC2)cc1)c1ccc2c(c1)OCCO2	33	75	-0.99	-36	133*	i
N#CCCn1cc(C(=O)N2CCCCC2)c(-c2cccc([N+](=O)[O-])c2)n1	-2	107	-0.081	0	101	i
CS(=O)(=O)N(Cc1ccc(Cl)cc1)c1ccc(C(=O)NCCC2=CCCCC2)cc1	2	103	-0.25	4	97	i
CC(C)Cc1nnc(NC(=O)Cc2ccc([N+](=O)[O-])cc2)s1	10	95	0.26	2	98	i
Cc1ccc2cc(CCNC(=O)Cc3cccs3)c(=O)[nH]c2c1	3	97	0.078	5	96	nt
CC1CCCN(S(=O)(=O)c2ccc(S(=O)(=O)N3CCC4(CC3)OCCO4)cc2)C1 (stereo unspecified)	9	93	1	15	87	i
CC1(C)Cc2c(sc3nc(-c4cccs4)n(N)c(=O)c23)CO1	11	96	-0.54	-39	138*	i
O=C(O)CSC(=S)N1CCCC1	nt	nt	0.32	nt	nt	i
O=C(O)c1cccc(-c2nc3ccccc3[nH]2)c1	65*	44	0.14	55*	50	i
SMILES	STAT3 blocker	STAT3 activator	Cl transport mod	STAT1 blocker	STAT1 activator	HSV augment
CC(=O)Oc1oc(-c2ccccc2)nc1/C=N/c1ccccn1	6	98	0.26	-32	129*	i
Cc1cccc(NC(=S)NNC(=O)c2csc(C(C)C)c2)c1	-2	105	16*	-36	124	i
C=CCn1c(Cc2csc(N)n2)nnc1SCC(=O)Nc1ccccc1C(F)(F)F	5	97	nt	-1	99	i
Cc1cc(C)nc(SCC(CSc2nc(C)cc(C)n2)C(=O)O)n1	4	100	-0.15	-3	101	i
O=[N+]([O-])c1ccc2oc(-c3ccccc3)nc2c1	17	92	0.66	-48	145*	i
COC(=O)Cc1c(C)[nH]n(-c2cc(Cl)cc(Cl)c2)c1=O	8	97	0.53	6	94	i

Screening results deposited in PubChem by several laboratories.
